Assay results from ChEMBL document CHEMBL2424560, “Structure- and reactivity-based development of covalent inhibitors of the activating and gatekeeper mutant forms of the epidermal growth factor receptor (EGFR)” (J Med Chem, 2013).
Activity calls are given as the source filed them. The calls are words filed in the database; no cut-off is given here.

Assays:
[1] = target: Epidermal growth factor receptor (Homo sapiens, UniProt P00533, EX19DEL); type: cell-based, PC-9
[2] = target: Epidermal growth factor receptor (Homo sapiens, UniProt P00533, L858R/T790M); type: cell-based, NCI-H1975
Sequence of Epidermal growth factor receptor (Homo sapiens, UniProt P00533, L858R/T790M) (P00533 25-1210 T790M/L858R limits assumed): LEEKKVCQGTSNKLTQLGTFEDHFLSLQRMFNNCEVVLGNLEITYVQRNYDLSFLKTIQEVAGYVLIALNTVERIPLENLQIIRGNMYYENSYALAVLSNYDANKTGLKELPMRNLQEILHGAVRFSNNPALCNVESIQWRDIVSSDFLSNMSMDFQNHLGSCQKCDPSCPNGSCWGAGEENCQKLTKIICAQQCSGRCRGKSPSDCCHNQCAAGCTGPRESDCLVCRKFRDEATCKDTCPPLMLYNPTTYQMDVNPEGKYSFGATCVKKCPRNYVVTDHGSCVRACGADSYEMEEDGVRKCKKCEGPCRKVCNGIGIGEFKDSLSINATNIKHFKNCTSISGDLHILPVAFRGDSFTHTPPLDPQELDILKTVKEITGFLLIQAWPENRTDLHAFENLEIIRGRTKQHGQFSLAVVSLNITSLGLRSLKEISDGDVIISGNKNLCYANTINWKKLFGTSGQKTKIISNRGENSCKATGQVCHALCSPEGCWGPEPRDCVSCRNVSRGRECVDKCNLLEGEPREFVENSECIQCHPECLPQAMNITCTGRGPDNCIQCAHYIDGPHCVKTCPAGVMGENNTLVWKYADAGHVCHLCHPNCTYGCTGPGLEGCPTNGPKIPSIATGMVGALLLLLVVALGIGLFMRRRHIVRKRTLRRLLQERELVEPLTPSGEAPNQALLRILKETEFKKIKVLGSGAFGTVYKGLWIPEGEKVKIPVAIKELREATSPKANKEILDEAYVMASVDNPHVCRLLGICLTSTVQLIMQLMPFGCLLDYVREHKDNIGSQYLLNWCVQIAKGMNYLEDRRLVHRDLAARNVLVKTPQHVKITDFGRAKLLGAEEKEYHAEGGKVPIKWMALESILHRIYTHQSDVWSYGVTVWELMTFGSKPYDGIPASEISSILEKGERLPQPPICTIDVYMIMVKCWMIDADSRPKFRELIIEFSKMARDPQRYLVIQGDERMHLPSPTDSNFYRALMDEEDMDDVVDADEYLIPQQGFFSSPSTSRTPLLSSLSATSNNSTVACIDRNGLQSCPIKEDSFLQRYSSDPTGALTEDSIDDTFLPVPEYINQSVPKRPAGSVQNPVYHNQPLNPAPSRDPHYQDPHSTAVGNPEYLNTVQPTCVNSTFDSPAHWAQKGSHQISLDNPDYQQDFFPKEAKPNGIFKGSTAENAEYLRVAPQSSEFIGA

[3] = target: T1, Epidermal growth factor receptor (Homo sapiens, UniProt P00533); type: cell-based, LoVo
T1 sequence (P00533 whole entry): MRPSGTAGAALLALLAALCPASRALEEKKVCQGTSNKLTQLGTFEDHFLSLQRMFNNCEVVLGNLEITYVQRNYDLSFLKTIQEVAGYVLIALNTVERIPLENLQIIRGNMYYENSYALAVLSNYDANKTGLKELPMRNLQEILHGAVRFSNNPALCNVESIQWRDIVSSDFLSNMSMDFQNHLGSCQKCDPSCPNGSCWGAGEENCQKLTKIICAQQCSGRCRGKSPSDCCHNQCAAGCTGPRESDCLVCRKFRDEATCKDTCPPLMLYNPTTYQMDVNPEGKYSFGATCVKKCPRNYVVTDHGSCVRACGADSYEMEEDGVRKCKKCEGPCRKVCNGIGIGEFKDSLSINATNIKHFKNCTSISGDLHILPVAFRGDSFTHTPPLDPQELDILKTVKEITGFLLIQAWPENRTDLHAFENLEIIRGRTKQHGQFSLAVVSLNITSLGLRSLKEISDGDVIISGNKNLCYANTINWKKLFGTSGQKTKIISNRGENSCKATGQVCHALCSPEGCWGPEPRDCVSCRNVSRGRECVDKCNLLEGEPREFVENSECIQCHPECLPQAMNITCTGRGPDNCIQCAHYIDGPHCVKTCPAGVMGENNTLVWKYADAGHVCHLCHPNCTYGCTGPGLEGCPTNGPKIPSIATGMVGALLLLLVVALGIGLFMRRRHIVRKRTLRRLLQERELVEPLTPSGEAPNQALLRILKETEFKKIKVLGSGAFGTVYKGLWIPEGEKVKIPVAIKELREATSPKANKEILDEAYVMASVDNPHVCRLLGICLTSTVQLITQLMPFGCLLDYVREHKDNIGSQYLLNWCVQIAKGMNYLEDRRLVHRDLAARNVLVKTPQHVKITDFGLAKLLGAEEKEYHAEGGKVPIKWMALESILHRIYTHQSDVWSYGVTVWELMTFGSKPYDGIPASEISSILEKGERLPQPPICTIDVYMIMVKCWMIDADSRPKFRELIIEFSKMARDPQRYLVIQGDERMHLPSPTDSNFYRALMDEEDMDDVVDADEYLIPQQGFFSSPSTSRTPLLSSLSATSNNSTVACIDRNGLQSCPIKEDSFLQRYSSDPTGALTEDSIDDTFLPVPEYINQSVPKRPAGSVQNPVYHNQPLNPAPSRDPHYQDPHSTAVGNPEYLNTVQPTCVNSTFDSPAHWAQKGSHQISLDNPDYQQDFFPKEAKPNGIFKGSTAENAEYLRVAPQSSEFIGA

[4] = (§1) Inhibition of human recombinant N-terminal GST-tagged EGFR L858R/[…] double mutant after 50 mins by HTRF assay
[5] = Lipophilicity, log D of the compound at pH 7.4; type: physicochemical; settings: buffer
[6] = target: Vascular endothelial growth factor receptor 1 (Homo sapiens) (UniProt P17948); test: Inhibition of FLT1 (unknown origin) at 1 uM relative to control
Procedure, shortened: (§2)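 Broad panel of >70 kinases run as biochemical assays at University of Dundee, compound tested at 1 μM; percent inhibition relative to control.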

[7] = target: Calcium/calmodulin-dependent protein kinase kinase 2 (Homo sapiens) (UniProt Q96RR4); test: Inhibition of CAMKKbeta (unknown origin) at 1 uM relative to control
Sequence of Calcium/calmodulin-dependent protein kinase kinase 2 (Homo sapiens) (Q96RR4 2-588 limits assumed): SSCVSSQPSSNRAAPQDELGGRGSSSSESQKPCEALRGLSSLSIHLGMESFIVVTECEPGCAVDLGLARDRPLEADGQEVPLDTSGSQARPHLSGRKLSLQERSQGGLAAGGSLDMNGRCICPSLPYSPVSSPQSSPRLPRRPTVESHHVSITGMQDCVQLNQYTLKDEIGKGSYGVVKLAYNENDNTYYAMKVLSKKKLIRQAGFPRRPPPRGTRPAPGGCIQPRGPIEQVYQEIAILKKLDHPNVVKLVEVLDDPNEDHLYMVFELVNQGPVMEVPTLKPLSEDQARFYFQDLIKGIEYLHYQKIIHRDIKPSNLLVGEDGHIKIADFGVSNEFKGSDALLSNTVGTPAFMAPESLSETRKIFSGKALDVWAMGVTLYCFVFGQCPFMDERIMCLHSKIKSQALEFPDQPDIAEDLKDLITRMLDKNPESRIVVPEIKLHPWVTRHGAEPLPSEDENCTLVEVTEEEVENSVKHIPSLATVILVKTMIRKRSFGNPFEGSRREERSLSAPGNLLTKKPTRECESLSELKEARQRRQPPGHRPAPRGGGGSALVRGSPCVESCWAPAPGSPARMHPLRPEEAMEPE
Procedure, shortened: as §2

[8] = target: Insulin-like growth factor 1 receptor (Homo sapiens) (UniProt P08069); test: Inhibition of IGF1R (unknown origin) at 1 uM relative to control
Procedure, shortened: as §2

[9] = tested on: PC-9; test: Antitumor activity against human PC9 cells harboring EGFR exon 19 deletion activating mutant xenografted in SCID mouse assessed as tumor growth inhibition at 60 mg/kg/day, po after 7 days relative to vehicle-treated control; type: functional; settings: read-out: TGI
[10] = target: Maternal embryonic leucine zipper kinase (Homo sapiens) (UniProt Q14680); test: Inhibition of MELK (unknown origin) at 1 uM relative to control
Procedure, shortened: as §2

[11] = target: T2, Lymphokine-activated killer T-cell-originated protein kinase (Homo sapiens) (UniProt Q96KB5); test: Inhibition of PBK (unknown origin) at 1 uM relative to control
T2 sequence (whole entry): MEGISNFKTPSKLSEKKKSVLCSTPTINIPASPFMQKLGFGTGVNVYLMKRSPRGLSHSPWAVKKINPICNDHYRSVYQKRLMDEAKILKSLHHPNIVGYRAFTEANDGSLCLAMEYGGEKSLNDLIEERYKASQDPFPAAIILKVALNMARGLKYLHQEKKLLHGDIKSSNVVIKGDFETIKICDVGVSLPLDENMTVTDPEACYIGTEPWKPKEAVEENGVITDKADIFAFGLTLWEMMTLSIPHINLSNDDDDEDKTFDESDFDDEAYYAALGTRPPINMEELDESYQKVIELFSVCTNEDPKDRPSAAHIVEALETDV
Procedure, shortened: as §2

[12] = tested on: NCI-H1975; test: Antitumor activity against human NCI-H1975 cells harboring EGFR L858R/[…] double mutant xenografted in SCID mouse assessed as tumor growth inhibition at 60 mg/kg/day, po after 7 days relative to vehicle-treated control; type: functional; settings: read-out: TGI
[13] = target: Serine/threonine-protein kinase Chk2 (Homo sapiens) (UniProt O96017); test: Inhibition of CHK2 (unknown origin) at 1 uM relative to control
Procedure, shortened: as §2

[14] = target: Myosin light chain kinase, smooth muscle (Homo sapiens) (UniProt Q15746); test: Inhibition of smMLCK (unknown origin) at 1 uM relative to control
Procedure, shortened: as §2

[15] = target: Insulin receptor (Homo sapiens) (UniProt P06213); test: Inhibition of insulin receptor (unknown origin) at 1 uM relative to control
Procedure, shortened: as §2

[16] = target: Tyrosine-protein kinase BTK (Homo sapiens) (UniProt Q06187); test: Inhibition of BTK (unknown origin) at 1 uM relative to control
Sequence of Tyrosine-protein kinase BTK (Homo sapiens) (Q06187 whole entry): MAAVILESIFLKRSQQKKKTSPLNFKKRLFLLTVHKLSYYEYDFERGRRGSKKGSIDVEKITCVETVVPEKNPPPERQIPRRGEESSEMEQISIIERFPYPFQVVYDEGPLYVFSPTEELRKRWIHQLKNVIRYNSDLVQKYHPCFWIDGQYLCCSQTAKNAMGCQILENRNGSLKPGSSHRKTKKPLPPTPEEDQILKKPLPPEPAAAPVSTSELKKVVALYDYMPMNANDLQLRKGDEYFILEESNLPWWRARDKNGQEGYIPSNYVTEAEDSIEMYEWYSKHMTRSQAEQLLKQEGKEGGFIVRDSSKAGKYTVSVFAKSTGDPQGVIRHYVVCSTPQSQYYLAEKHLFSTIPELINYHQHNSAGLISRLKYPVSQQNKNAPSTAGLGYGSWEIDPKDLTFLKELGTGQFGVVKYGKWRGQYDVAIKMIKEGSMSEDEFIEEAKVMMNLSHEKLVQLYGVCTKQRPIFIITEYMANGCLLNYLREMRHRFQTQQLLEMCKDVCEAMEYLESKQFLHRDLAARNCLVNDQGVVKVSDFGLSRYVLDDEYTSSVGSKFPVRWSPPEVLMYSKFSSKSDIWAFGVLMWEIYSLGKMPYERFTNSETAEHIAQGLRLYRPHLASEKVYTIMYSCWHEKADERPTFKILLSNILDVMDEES
Procedure, shortened: as §2

[17] = target: Mitogen-activated protein kinase kinase kinase 11 (Homo sapiens) (UniProt Q16584); test: Inhibition of MAP3K11 (unknown origin) at 1 uM relative to control
Procedure, shortened: as §2

[18] = tested on: A-431; test: Antitumor activity against wild type human A431 cells xenografted in SCID mouse assessed as tumor growth inhibition at 60 mg/kg/day, po after 7 days relative to vehicle-treated control; type: functional; settings: read-out: TGI
[19] = species on record: Homo sapiens; test: as §1
[20] = species on record: Homo sapiens; test: Selectivity ratio of IC50 for wild type human EGFR to IC50 for human recombinant N-terminal GST-tagged EGFR L858R/[…] double mutant
[21] = tested on: NCI-H1975; test: Selectivity ratio of IC50 for EGFR L858R/[…] double mutant phosphorylation in human NCI-H1975 cells to IC50 for human recombinant N-terminal GST-tagged EGFR L858R/[…] double mutant; type: cell-based
[22] = target: T1, Epidermal growth factor receptor; test: Inhibition of wild type human EGFR after 50 mins by HTRF assay
[23] = Half life in phosphate buffer at pH 7.4 at 50 uM by LC-MS analysis in presence of glutathione; type: physicochemical; settings: phosphate buffer with glutathione
[24] = Aqueous solubility of the compound; type: physicochemical; settings: buffer

Sequence of Epidermal growth factor receptor (Homo sapiens, UniProt P00533, EX19DEL) (P00533 whole entry, looked up, stated change not applied): as the sequence (P00533 whole entry) above

**Q.** Which IC50 [1] does the source give for `COc1ccc(NC(=O)/C=C/CN(C)C)cc1Nc1nccc(-c2cnn3ccccc23)n1` here?
**A.** 390 nM

**Q.** What about the IC50 [2] of the same compound?
**A.** 250 nM

**Q.** And the IC50 [3]?
**A.** 20000 nM

**Q.** With `C=CC(=O)Nc1ccc(Nc2ncc(Cl)c(-c3c[nH]c4ccccc34)n2)cc1` as the compound, how does the IC50 [1] read?
**A.** 19000 nM

**Q.** What about the IC50 [2] of the same compound?
**A.** 12900 nM

**Q.** And the IC50 [3]?
**A.** > 30000 nM

**Q.** And the IC50 [4]?
**A.** 320 nM

**Q.** Which IC50 [2] does the source give for `COc1ccc(NC(=O)CCCN(C)C)cc1Nc1ncc(Cl)c(-c2cnn3ccccc23)n1` here?
**A.** 2300 nM

**Q.** What about the IC50 [4] of the same compound?
**A.** 18 nM

**Q.** Which IC50 [1] does the source give for `C=CC(=O)Nc1ccc(OC)c(Nc2ncc(Cl)c(-c3cnn4ccccc34)n2)c1` here?
**A.** 150 nM

**Q.** And the IC50 [2]?
**A.** 33 nM

**Q.** And the logD [5]?
**A.** > 4.3

**Q.** And the IC50 [3]?
**A.** 12800 nM

**Q.** For `COc1ccc(NC(=O)/C=C/CN(C)C)cc1Nc1ncc(Cl)c(-c2cnn3ccccc23)n1`, which inhibition [6] is on record?
**A.** > 75%

**Q.** What about the inhibition [7] of the same compound?
**A.** > 75%

**Q.** And the inhibition [8]?
**A.** > 75%

**Q.** And the inhibition in vivo at 60 mg/kg/day [9]?
**A.** 134%

**Q.** What about the inhibition [10] of the same compound?
**A.** > 75%

**Q.** What about the inhibition [11] of the same compound?
**A.** > 75%

**Q.** What about the inhibition in vivo at 60 mg/kg/day [12] of the same compound?
**A.** 105%

**Q.** What about the inhibition [13] of the same compound?
**A.** > 75%

**Q.** And the inhibition [14]?
**A.** > 75%

**Q.** What about the inhibition [15] of the same compound?
**A.** > 75%

**Q.** What about the inhibition [16] of the same compound?
**A.** > 75%

**Q.** What about the inhibition [17] of the same compound?
**A.** > 75%

**Q.** And the inhibition in vivo at 60 mg/kg/day [18]?
**A.** 46%

**Q.** Which inhibition [19] does the source give for `COc1cc2ncnc(Nc3ccc(F)c(Cl)c3)c2cc1NC(=O)/C=C/CN1CCCCC1` here?
**A.** Active

**Q.** For `COc1cc(N2CCN(C(C)=O)CC2)ccc1Nc1ncc(Cl)c(-c2c[nH]c3ccccc23)n1`, which Ratio IC50 [20] is on record?
**A.** 88

**Q.** What about the Ratio IC50 [21] of the same compound?
**A.** 90

**Q.** And the IC50 [22]?
**A.** 790 nM

**Q.** And the IC50 [2]?
**A.** 770 nM

**Q.** And the IC50 [4]?
**A.** 9 nM

**Q.** With `C=CC(=O)Nc1cc(Nc2nccc(-c3c[nH]c4ccccc34)n2)c(OC)cc1N1CCN(C)CC1` as the compound, how does the IC50 [1] read?
**A.** 17 nM

**Q.** And the IC50 [2]?
**A.** 68 nM

**Q.** What about the logD [5] of the same compound?
**A.** 3.4

**Q.** What about the IC50 [3] of the same compound?
**A.** 1300 nM

**Q.** Which results are given for `C=CC(=O)Nc1cc(Nc2nccc(-c3cnn4ccccc34)n2)c(OC)cc1N1CCN(C)CC1`?
**A.** IC50 [1]: 140 nM; IC50 [3]: 19000 nM

**Q.** Which IC50 [1] does the source give for `COc1ccc(NC(=O)/C=C/CN(C)C)cc1Nc1ncc([S+](C)[O-])c(-c2cnn3ccccc23)n1` (centres undefined) here?
**A.** 1300 nM

**Q.** And the IC50 [2]?
**A.** 15200 nM

**Q.** And the logD [5]?
**A.** 1.3

**Q.** And the IC50 [3]?
**A.** > 30000 nM

**Q.** Which IC50 [1] does the source give for `COc1ccc(NC(=O)/C=C/CN(C)C)cc1Nc1ncc(Cl)c(-c2c[nH]c3ccccc23)n1` here?
**A.** 85 nM

**Q.** And the IC50 [2]?
**A.** 53 nM

**Q.** And the IC50 [3]?
**A.** 1550 nM

**Q.** With `C=CC(=O)N1CCc2cc(OC)c(Nc3ncc(Cl)c(-c4c[nH]c5ccccc45)n3)cc21` as the compound, how does the IC50 [1] read?
**A.** 2800 nM

**Q.** And the IC50 [2]?
**A.** 2100 nM

**Q.** And the IC50 [3]?
**A.** > 30000 nM

**Q.** And the IC50 [4]?
**A.** 52 nM

**Q.** Which results are given for `C=CC(=O)Nc1cccc(Nc2ncc(Cl)c(-c3c[nH]c4ccccc34)n2)c1`?
**A.** IC50 [1]: 270 nM; IC50 [2]: 81 nM; logD [5]: > 4.3; IC50 [3]: 3500 nM; IC50 [4]: 53 nM

**Q.** With `CN(C)C/C=C/C(=O)Nc1cc2c(Nc3ccc(F)c(Cl)c3)ncnc2cc1O[C@H]1CCOC1` [AFATINIB] as the compound, how does the half-life at 50 µM [23] read?
**A.** 25 min

**Q.** Which inhibition [19] does the source give for `C=CC(=O)Nc1cc2c(Nc3ccc(F)c(Cl)c3)ncnc2cc1OCCCN1CCOCC1` here?
**A.** Active

**Q.** With `C=CC(=O)Nc1ccccc1` as the compound, how does the solubility [24] read?
**A.** soluble

**Q.** With `COc1ccc(NC(=O)CC#N)cc1Nc1ncc(Cl)c(-c2c[nH]c3ccccc23)n1` as the compound, how does the IC50 [1] read?
**A.** 1800 nM

**Q.** What about the IC50 [2] of the same compound?
**A.** 2800 nM

**Q.** And the IC50 [3]?
**A.** > 30000 nM

**Q.** And the IC50 [4]?
**A.** 65 nM

**Q.** For `C=CC(=O)Nc1ccc(OC)c(Nc2ncc(Cl)c(-c3c[nH]c4ccccc34)n2)c1`, which IC50 [1] is on record?
**A.** 29 nM

**Q.** What about the IC50 [2] of the same compound?
**A.** 22 nM

**Q.** What about the logD [5] of the same compound?
**A.** > 4.3

**Q.** What about the IC50 [3] of the same compound?
**A.** 550 nM

**Q.** And the IC50 [4]?
**A.** 6.3 nM

**Q.** With `COc1ccc(NC(=O)/C=C/CN(C)C)cc1Nc1ncc(C)c(-c2cnn3ccccc23)n1` as the compound, how does the IC50 [1] read?
**A.** 250 nM

**Q.** And the IC50 [2]?
**A.** 290 nM

**Q.** And the IC50 [3]?
**A.** 24000 nM

**Q.** With `COc1ccc(NC(=O)/C=C/CN(C)C)cc1Nc1ncc(F)c(-c2cnn3ccccc23)n1` as the compound, how does the IC50 [1] read?
**A.** 380 nM

**Q.** What about the IC50 [2] of the same compound?
**A.** 220 nM

**Q.** And the logD [5]?
**A.** 3.3

**Q.** What about the IC50 [3] of the same compound?
**A.** 19000 nM

**Q.** For `C=CC(=O)Nc1cc(Nc2ncc(Cl)c(-c3c[nH]c4ccccc34)n2)c(OC)cc1N1CCN(C)CC1`, which IC50 [1] is on record?
**A.** 23 nM
